An excerpt weighted towards active compounds, which were near 1.5% of everything screened.
APJ antagonist = antagonists of human apelin receptor APJ, primary screen, CHO-K1 cells, beta-arrestin complementation, luminescence; inhibition, % at 20 µM; hit rate 0.32% among 330,000; P35414;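 active means inhibition above about 40% at 20 µM, limit read from the data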;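 further: cells challenged with 10 nM apelin-13 agonist together with compound; plate controls were apelin-13 plus DMSO wells for no effect and DMSO wells lacking apelin-13 for full effect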
APJ agonist = agonists of human apelin receptor APJ, primary screen, CHO-K1 cells, PathHunter beta-arrestin, luminescence; P35414; 0% DMSO wells, 100% apelin; activation, % at 20 µM; hit rate 0.11% among 330,000;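 active means activation more than six SD over the plate average, tested at 20 µM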;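 further: 0% = DMSO alone and 100% = apelin-13 at 10 nM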
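system = engineered CHO-K1 APJ arrestin reporter cells | input = 1000 cells per well | timing = overnight seeding, 90 min compound at 25 °C, 1 h detection | measured by = enzyme-fragment complementation luminescence | read-out = beta-arrestin recruitment to APJ as agonist activity, luminescent signal | control set = negative DMSO alone, positive Apelin-13 at 10 nM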
CCR6 antag = CCR6 receptor antagonists, primary screen, cell-based, CHO-K1, luminescence, beta-arrestin, uHTS. hit rate 0.49% among 340,000. CHO-K1 CCR6 PathHunter beta-arrestin, CCL20-stimulated. inhibition, % at 20 µM;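 active means compounds whose inhibition of the agonist-driven luminescence signal at 20 µM reaches about 50%, limit read from the data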;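 further: cells stimulated with CCL20 at 14 nM final; plate controls were DMSO with CCL20 for no effect and DMSO without agonist for full effect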
EBI2 block = EBI2 receptor antagonists, beta-arrestin recruitment, primary screen, cell-based, luminescence, 7a,25-OHC stimulation, uHTS. hit rate 0.81% among 360,000. AID 651636, 2012. inhibition, % at 5 µM. G-protein coupled receptor 183 (Homo sapiens), P32249. 7a,25-OHC stimulated; in the data active means inhibition above about 38%;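 further: enzyme fragment complementation signal reports receptor beta-arrestin coupling in cells; 0% = agonist plus DMSO wells and 100% = wells without agonist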
Target sequence (P32249 whole entry, looked up, the tested form may be a part): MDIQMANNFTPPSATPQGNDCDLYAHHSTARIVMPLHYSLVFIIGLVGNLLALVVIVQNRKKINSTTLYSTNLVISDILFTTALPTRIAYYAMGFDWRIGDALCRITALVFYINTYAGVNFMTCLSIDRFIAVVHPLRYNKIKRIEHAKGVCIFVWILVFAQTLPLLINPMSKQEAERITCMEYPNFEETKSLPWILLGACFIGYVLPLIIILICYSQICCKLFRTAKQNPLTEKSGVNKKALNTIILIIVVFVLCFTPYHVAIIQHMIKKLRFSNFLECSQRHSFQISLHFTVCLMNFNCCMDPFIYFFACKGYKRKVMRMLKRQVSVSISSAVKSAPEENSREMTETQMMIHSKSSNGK
CXCR6 inh = CXCR6 receptor inhibitors, primary screen, cell-based, beta-arrestin, luminescence, CHO-K1 PathHunter, 1536-well | C-X-C chemokine receptor type 6 (Homo sapiens), O00574 | inhibition, % at 20 µM | hit rate 0.36% among 360,000; in the data active means inhibition above about 34%, passing the limit was not always enough;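 further: antagonist mode with CXCL16 agonist at 10 nM final; 0% = 10 nM CXCL16 with DMSO and 100% = unstimulated wells without agonist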
CXCR6 antag conf = CXCR6 receptor antagonists, confirmation, cell-based, single concentration, beta-arrestin, luminescence; shares compounds with CXCR6 inh; CHO-K1 CXCR6 PathHunter beta-arrestin; inhibition, % at 20 µM; hit rate 65% among 700;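 active means mean inhibition over four retests above 40%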;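 further: receptor stimulated with 10 nM CXCL16 agonist; beta-galactosidase fragment complementation upon beta-arrestin recruitment to receptor; plate controls were CXCL16 plus DMSO for no effect and DMSO without CXCL16 for full effect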
Numbers without * were called inactive; nt = no result given.

SMILES	APJ antagonist	APJ agonist	CCR6 antag	EBI2 block	CXCR6 inh	CXCR6 antag conf
Nc1ccccc1C#CC(=O)c1ccccc1	7	-2	21	-10	40*	59*
COc1cccc(-c2csc(N3CCN(C(=O)Nc4ccccc4OC)CC3)n2)c1	-5	-4	-7	-2	68*	-8
O=C(NC(=S)N(CCc1ccccc1)CCc1ccccc1)c1ccco1	23	-1	nt	2	39*	50*
O=C(COc1ccc2ccccc2c1)N1CCNCC1	-21	-2	2	10	-8	nt
CC1CCCN(S(=O)(=O)c2ccc(NC(=O)CNC3CCCC3)cc2)C1 (stereo unspecified)	9	-3	15	-8	-1	nt
Cc1ccc(P(=O)(c2ccc(C)cc2)[C@@H](NC(c2ccccc2)c2ccccc2)c2ccccc2)cc1	nt	nt	nt	27	41*	41*
Cc1ccc(-c2cc(C(=O)NCCCn3ccnc3)c3ccccc3n2)s1	-15	-2	5	-24	72*	-9
O=C(COC(=O)[C@H](Cc1ccccc1)NC(=O)c1ccco1)Nc1ccccc1OC(F)F	-20	-2	-18	4	-8	nt
CCC(C)C(CO)NCCCn1cnc2c(OC)ncnc21 (stereo unspecified)	nt	nt	nt	-7	43*	9
CN(C)/C(=N\S(=O)(=O)c1ccc(Cl)cc1)c1ccc(F)cc1	11	-2	5	11	43*	-2
Clc1nssc1=Nc1ccc(Br)cc1	nt	nt	15	25	1	nt
CCOC(=O)Cc1c(C)nc2c(-c3cccc(Br)c3)c[nH]n2c1=O	19	-2	19	5	36*	12
CCOC(=O)c1ccc(NC(=O)CCS(=O)(=O)Cc2ccccc2)cc1	13	7	7	-4	-4	nt
CN(CC(=O)Nc1ccc(F)cc1)S(=O)(=O)c1ccc2c(c1)c(=O)n(C)c(=O)n2C	8	3	-3	-8	-5	nt
Cc1ccc(C2CC(=O)C(C=NCCN3CCN(C(=S)Nc4ccc(F)cc4)CC3)=C(O)C2)cc1 (stereo unspecified)	-16	-2	1	6	8	nt
O=C(NCc1ccccc1F)C1CCCN(C(=O)Nc2ccc(F)cc2)C1 (stereo unspecified)	-24	0	12	16	-6	nt
CC1=C(CO)C(=O)OC([C@@H](C)C2CC[C@H]3C4C[C@H]5O[C@]56[C@@H](O)C=CC(=O)[C@]6(C)C4CC[C@]23C)C1 (stereo partly specified)	nt	nt	41	55*	44*	48*
CC(Oc1cccc(Br)c1)C(=O)NNC(=O)c1ccccn1 (stereo unspecified)	15	-4	48	-6	52*	56*
CCOc1ccc(NC(=O)CN(C)C(=O)CCN2C(=O)C3CC=CCC3C2=O)cc1OCC (stereo unspecified)	0	-2	6	-1	-2	nt
CC(C)Cc1nnc(NC(=O)C2CC(=O)N(c3ccc4c(c3)OCCO4)C2)s1 (stereo unspecified)	-15	-3	-1	-2	2	nt
COc1ccccc1-c1noc(CCC(=O)Nc2cccc(C)c2)n1	9	-4	21	8	62*	-5
O=C(NCc1ccc2c(c1)OCO2)c1nc(S(=O)(=O)Cc2ccccc2F)ncc1Cl	18	6	49	24	70*	62*
Cc1cccc(Nc2cc(=O)n(C)c(=O)[nH]2)c1	-23	-1	4	-9	-6	nt
CS(=O)(=O)c1ccc(C(=O)OCc2nnc(-c3ccccc3)o2)cc1[N+](=O)[O-]	nt	nt	62*	56*	64*	76*
C/C(CCC(C)C)=N\NC(=S)NCc1ccccc1	38	-4	40	17	40*	30
c1ccc(Cn2cnc3ccccc32)cc1	-22	-5	-10	-4	-1	nt
COc1ccc(CSC2=CS(=O)(=O)c3ccccc3N2)cc1	17	-3	0	3	-9	nt

Bioassay records (PubChem BioAssay)
